Experimental data of several laboratories.
Target: Tyrosine-protein kinase Lyn (LYN, Homo sapiens, UniProt P07948)

SMILES	observed	action	technique	tested at	measurement	result
CCN(CC)CCNC(=O)c1c(C)[nH]c(/C=C2\C(=O)Nc3ccc(F)cc32)c1C	enzyme activity	inhibitor		10 µM	inhibition	98%
O=C1Nc2ccc(Cl)cc2C1=Cc1cc(Cl)c(O)c(Cl)c1	cell-free assay			0.5 µM	remaining signal	81.6%
Cc1ccc(NC(=O)c2ccc(C)c(C(F)(F)F)c2)cc1C#Cc1nn(C2CCC(O)CC2)c2ncnc(N)c12 (centres unmarked)	cell-free assay	inhibitor		10 µM	remaining signal	0%
O=C1NC(=O)c2cc(Nc3ccc(F)cc3)c(Nc3ccc(F)cc3)cc21	cell-free assay	inhibitor		0.5 µM	remaining signal	98.7%
Cn1c2c(c3ccccc31)C(C#N)C(C)(C)NC2=O (centres unmarked)	thermal stability		DSF	10 µM	ΔTm	0 °C
CN(C)c1ncnc(-c2ccc3nc(Nc4cc(CN5CCN(C(=O)CC(F)(F)F)CC5)ccn4)[nH]c3c2)c1Cl	cell-free assay		competition with immobilised ligand	1 µM	remaining binding	94%
CC(C)(O)[C@H]1CC[C@H](Nc2ccc3ncc(-c4cccc(C(F)(F)F)c4)n3n2)CC1	enzyme activity	inhibitor		1 µM	remaining activity	41.9%
Cc1ccc(-n2nc(C(C)(C)C)cc2NC(=O)Nc2ccc(OCCN3CCOCC3)c3ccccc23)cc1	enzyme activity	inhibitor		10 µM	inhibition	81%
CS(=O)(=O)CCNCc1ccc(-c2ccc3ncnc(Nc4ccc(OCc5cccc(F)c5)c(Cl)c4)c3c2)o1	cell-free assay			0.5 µM	remaining signal	104%
CC(C)(C)c1nc2c(s1)c1nc(N)ncc1c1ccc(NS(=O)(=O)c3c(F)cccc3F)c(F)c12	enzyme activity	inhibitor	radiometric	1 µM	remaining activity	87%
CCN1CCC2(CC1)NC(=O)c1c(c3ccc(Cl)c(Cl)c3n1C)C2C#N (racemic)	thermal stability		DSF	10 µM	ΔTm	0 °C
CC1=C(C#N)[C@@H](c2ccc3[nH]nc(C)c3c2)C(C#N)=C(c2ccc(Cl)cc2)N1	cell-free assay		competition with immobilised ligand	1 µM	remaining binding	96.8%
CN1CCC2(CC1)NC(=O)c1c(c3ccc(Cl)c(Cl)c3n1C)C2C#N (racemic)	thermal stability		DSF	10 µM	ΔTm	-0.1 °C
Cn1nc(C(F)(F)F)cc1-c1cnc(N2CCc3cc(S(=O)(=O)Nc4c(F)cc(Cl)cc4F)cc(N4CCCC4=O)c32)nc1	cell-free assay		competition with immobilised ligand	1 µM	remaining binding	100%
O=C(Nc1cnn(-c2csc(C(=O)NC3COC3)c2)c1)Nc1c(F)cccc1Cl	enzyme activity	inhibitor		5 µM	remaining activity	95.3%
O=C(NC[C@@H]1[C@H]2CN(C(=O)OCc3cc(C(F)(F)F)cc(C(F)(F)F)c3)C[C@@H]12)c1ccc2[nH]nnc2c1	cell-free assay		competition with immobilised ligand	1 µM	remaining binding	100%
Cn1c2c(c3ccc(Cl)c(Cl)c31)C(C#N)C1(CCOCC1)NC2=O (centres unmarked)	thermal stability		DSF	10 µM	ΔTm	-0.2 °C
COc1ccc(COc2ccc(Cc3cnc(N)nc3N)cc2OC)cc1	cell-free assay			0.5 µM	remaining signal	99.9%

SMILES	observed	action	technique	tested at	measurement	result
c1nc2c(Nc3ccc4c(c3)OCCO4)nc(Nc3ccc4c(c3)OCCO4)nc2[nH]1	enzyme activity	inhibitor		10 µM	activity vs control	32%
Cc1ccc(NC(=O)c2ccc(CN3CCN(C)CC3)cc2)cc1Nc1nccc(-c2cccnc2)n1	enzyme activity	inhibitor		0.5 µM	activity vs control	59.6%
CCCOc1ccc(OC)c(F)c1C(=O)c1ccc(C(=O)N[C@@H]2CNC[C@H]2NC(=O)c2ccc3[nH]ncc3c2)cc1	enzyme activity	inhibitor		10 µM	remaining activity	39%
N#CCCc1ccc2c(c1)-c1[nH]c3ccc([N+](=O)[O-])cc3c1CC(=O)N2	cell-free assay			0.5 µM	remaining signal	23%
CNCc1ccc(-c2cc(-c3nc(-c4ccc(S(=O)(=O)C(C)C)cc4)cnc3N)on2)cc1	enzyme activity	inhibitor		0.4 µM	inhibition	13%
O=C(Nc1cnn(-c2csc(C(=O)NC3COC3)c2)c1)Nc1ccccc1Cl	enzyme activity	inhibitor		5 µM	remaining activity	96.8%
Cn1c2c(Cl)c(Cl)ccc2c2cc(N)[nH]c(=O)c21	thermal stability		DSF	10 µM	ΔTm	0.3 °C
O=C(N1CCS(=O)(=O)CC1)N1C[C@H](c2ccc(OC(F)(F)F)cc2)C[C@H](c2nc(C3CC3)no2)C1	cell-free assay		competition with immobilised ligand	1 µM	remaining binding	85%
N#CC1c2c([nH]c3c(Cl)c(Cl)ccc23)C(=O)NC12CCCCC2 (racemic)	thermal stability		DSF	10 µM	ΔTm	0.2 °C
CNc1cccc2cc(C(=O)Nc3ccc(C(=O)O)cc3)c(=O)[nH]c12	enzyme activity	inhibitor		10 µM	inhibition	-4.6%
O=C(NS(=O)(=O)c1ccc(NCC2CCOCC2)c([N+](=O)[O-])c1)c1ccc(N2CCN(Cc3ccc(C(F)(F)F)cc3-c3ccc(Cl)cc3)CC2)cc1Oc1cnc2[nH]ccc2c1	cell-free assay		competition with immobilised ligand	1 µM	remaining binding	99%
Cn1c2c(c3ccc(Cl)c(Cl)c31)C(C#N)C1(CCCC1)NC2=O (centres unmarked)	thermal stability		DSF	10 µM	ΔTm	0 °C
CNC(=O)c1cc(Oc2ccc(NC(=O)Nc3ccc(Cl)c(C(F)(F)F)c3)cc2)ccn1	enzyme activity	inhibitor		10 µM	inhibition	96%
N#CC1(c2ccccn2)CCN(Cc2cc(C(=O)N3CCCC3)c(=O)n3ccccc23)CC1	cell-free assay		competition with immobilised ligand	1 µM	remaining binding	99%
Cc1cnc(NC2CCOCC2)nc1-n1cnc(C(=O)NC(CN)c2cc(F)cc(Cl)c2)c1 (centres unmarked)	enzyme activity	inhibitor	radiometric	1 µM	remaining activity	84%
O=c1c2ccccc2[nH]c(=S)n1CCN1CCC(=C(c2ccc(F)cc2)c2ccc(F)cc2)CC1	enzyme activity	inhibitor		0.5 µM	remaining activity	108%
CN(C(=O)c1ccccc1)c1cc(N(C)c2ccc3c(c2)CCc2ccc(C(=O)NCCN4CCOCC4)cc2C3=O)ccc1F	cell-free assay		competition with immobilised ligand	1 µM	remaining binding	86%
